Results on two compounds are retold here after article PMC4521672 (OncoTargets and therapy, 2015).

The target in one test is T1, GSTA1 (GST-α) (Homo sapiens, UniProt P08263).
T1 sequence (P08263 1-222): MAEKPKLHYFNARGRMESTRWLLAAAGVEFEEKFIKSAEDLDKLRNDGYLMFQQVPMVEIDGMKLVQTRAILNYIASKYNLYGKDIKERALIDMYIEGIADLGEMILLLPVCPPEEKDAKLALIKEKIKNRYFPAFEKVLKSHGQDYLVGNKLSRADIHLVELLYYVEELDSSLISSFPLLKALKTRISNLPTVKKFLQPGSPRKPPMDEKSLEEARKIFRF
As to the kind of experiment: GST activity assay. The class given is biochemical. The note with it: read-out: IC50 for inhibition of formation of the CDNB-GSH conjugate in the presence of GST-α; GSTA1 5 μg/mL, pH 6.8, absorption at 355 nm. In a few lines: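 Recombinant human GSTA1 at 5 μg/mL in 0.1 M sodium phosphate, pH 6.8. GSH and CDNB were added from 2.5 mM and 7.5 mM stocks. Test compound was made as a 10 mM ethanol stock, then serially diluted to 10^-2–100 μM to compete with CDNB for conjugation to GSH. After 1–5 min, absorbance read at 355 nm, minus non-enzymatic conjugation. Triplicate runs; IC50 taken from dose–response curves.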

The next test has as its target GSTP1 (GST-π) (Homo sapiens, UniProt P09211). Briefly: GST activity assay. Format: biochemical. The note with it: read-out: IC50 for inhibition of formation of the CDNB-GSH conjugate in the presence of GST-π; GSTP1 5 μg/mL, pH 6.8, absorption at 355 nm.
Another test has as its system C6 glioma tumor. Briefly: In vivo PET imaging of C6 glioma-bearing rat. Further details: species or system Sprague–Dawley rats. Particulars: dynamic PET 0-60 minutes post-injection, intravenous. The essentials:
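Male Sprague–Dawley rats (8 weeks) stereotactically inoculated in the right hemisphere with 1.0×10^5 C6 cells. Tumours grew 2 weeks to 3–5 mm, with loci confirmed by MRI. Rats were anaesthetised with isoflurane in 200 mL/min oxygen and fitted with venous and arterial catheters. Imaged on a microPET R4 scanner; one tumour-bearing and one healthy rat were scanned.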

Several values for one entry are separate records, joined by “and”; a condition that tells them apart may be missing. Equal entries are not always repeated.

Consider `C=C(CC)C(=O)c1ccc(OCC(=O)NCCCCF)c(Cl)c1Cl` [FBuEA, fluorobutyl ethacrynic amide], for which the 50% inhibitory concentration (IC50) was 17.5 µM at GSTA1 (GST-α); 6.02 µM and 6 µM at GSTP1 (GST-π).

With `Cc1cn([C@H]2C[C@H]([18F])[C@@H](CO)O2)c(=O)[nH]c1=O` [[^18F]FLT, 3′-deoxy-3′-[^18F] fluorothymidine], the “Accumulation in C6 glioma tumor loci (PET)” value in the test with C6 glioma tumor was “tumor sites were targeted”.
